The values below come from ChEMBL document CHEMBL3526093, “Oxidative ipso substitution of 2,4-difluoro-benzylphthalazines: identification of a rare stable quinone methide and subsequent GSH conjugate” (Drug Metab Dispos, 2012).

The nature of series [1]: Half life under physiological conditions. Type of series: ADME.
The next series concerns the target Cytochrome P450 2C9 (Homo sapiens, UniProt P11712). Put plainly: Drug metabolism assessed as human CYP2C9-mediated quinone methide metabolite formation at 10 uM by LC/MS method. Type of series: ADME. As to conditions: recombinant enzyme. An outline of the steps:
(§1)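 Recombinant human P450 Supersomes (100 pmol/ml enzyme) in 0.1 M KH2PO4 pH 7.4 with 5 mM MgCl2 and substrate, prewarmed 2 min at 37°C. NADPH (2 mM) started the reaction, with GSH (5 mM) added 3 min later. Controls lacked GSH or NADPH. Aliquots at 0, 0.5 and 1 h were stopped in ice-cold acetonitrile, spun, and supernatants run on LC/MSn.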

For another series, the target named is Cytochrome P450 2C19 (Homo sapiens, UniProt P33261). Description: Drug metabolism assessed as human CYP2C19-mediated quinone methide metabolite formation at 10 uM by LC/MS method. The conditions noted are these: recombinant enzyme. Type of series: ADME. In short, it runs like this:
as §1

For the next series, the target named is Cytochrome P450 2D6 (Homo sapiens, UniProt P10635). Put plainly: Drug metabolism assessed as human CYP2D6-mediated quinone methide metabolite formation at 10 uM by LC/MS method. As to conditions: recombinant enzyme. In kind it is ADME. In short, it runs like this:
as §1

Another series addresses T1, Cytochrome P450 1A2 (Homo sapiens, UniProt P05177).
T1 sequence (P05177 whole entry): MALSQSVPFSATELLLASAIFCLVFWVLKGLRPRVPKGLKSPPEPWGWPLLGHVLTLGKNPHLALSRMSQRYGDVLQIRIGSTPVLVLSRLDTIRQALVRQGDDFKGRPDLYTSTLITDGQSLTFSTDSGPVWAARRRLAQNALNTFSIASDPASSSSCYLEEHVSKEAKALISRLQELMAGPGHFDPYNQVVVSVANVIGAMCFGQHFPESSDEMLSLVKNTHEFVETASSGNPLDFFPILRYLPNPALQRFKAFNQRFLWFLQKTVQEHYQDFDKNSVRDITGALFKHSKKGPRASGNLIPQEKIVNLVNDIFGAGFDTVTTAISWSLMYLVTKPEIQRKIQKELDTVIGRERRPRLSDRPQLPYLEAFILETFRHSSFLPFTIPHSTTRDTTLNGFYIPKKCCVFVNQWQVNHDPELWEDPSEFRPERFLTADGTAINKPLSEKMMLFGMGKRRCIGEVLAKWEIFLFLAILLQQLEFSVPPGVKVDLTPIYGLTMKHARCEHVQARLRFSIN
Put plainly: Drug metabolism assessed as human CYP1A2-mediated quinone methide metabolite formation at 10 uM by LC/MS method. As to conditions: recombinant enzyme. In kind it is ADME. An outline of the steps: as §1

A further series has as its target Cytochrome P450 2E1 (Homo sapiens, UniProt P05181). Put plainly: Drug metabolism assessed as human CYP2E1-mediated quinone methide metabolite formation at 10 uM by LC/MS method. Type of series: ADME. As to conditions: recombinant enzyme. An outline of the steps:
as §1

Series [2] can be described thus: Retention time of the compound by LC/MS method. Type of series: physicochemical. An outline of the steps:
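Reversed-phase C18 column (2.1 × 150 mm), 20 µl injection, 0.25 ml/min. A: 10 mM ammonium formate/0.1% formic acid in water. B: acetonitrile/0.1% formic acid. Gradient held at 10% B for 5 min, then to 90% B over 24 min, back to 10% B over 2 min, held 3 min (35 min run). Positive-ion electrospray detection.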

Series [3] deals with Liver microsome. Put plainly: Drug metabolism in human liver microsomes assessed as quinone methide metabolite formation at 10 uM by LC/MS method. Type of series: ADME. In short, it runs like this:
(§2)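 Pooled human liver microsomes (1 mg/ml protein) in 0.1 M KH2PO4 pH 7.4 with 5 mM MgCl2 and substrate, prewarmed 2 min at 37°C with shaking. Started with 2 mM NADPH, then 5 mM GSH added 3 min later. Controls omitted GSH or NADPH. Samples at 0, 0.5 and 1 h quenched in ice-cold acetonitrile, centrifuged, supernatant analysed by positive-ion ESI LC/MSn.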

The target in series [4] is T2, Cytochrome P450 3A4 (Homo sapiens, UniProt P08684). Description: Drug metabolism assessed as human CYP3A4-mediated quinone methide metabolite formation at 10 uM by LC/MS method. In kind it is ADME. As to conditions: recombinant enzyme. An outline of the steps: as §1
For series [5], the target named is T2, Cytochrome P450 3A4. Description: Drug metabolism assessed as human CYP3A4-mediated compound formation using 10 uM [2-(6-(4-(4-(2,4-difluorobenzyl)phthalazin-1-yl)piperazin-1-yl)pyridin-3-yl)propan-2-ol] by LC/MS method. Type of series: ADME. As to conditions: recombinant enzyme. An outline of the steps: as §1
The subject of series [6] is Liver microsome. Put plainly: Drug level in human liver microsomes treated with 10 uM [2-(6-(4-(4-(2,4-difluorobenzyl)phthalazin-1-yl)piperazin-1-yl)pyridin-3-yl)propan-2-ol] by LC/MS method. In kind it is ADME. An outline of the steps:
as §2
Background: Liver microsomes are vesicles of endoplasmic reticulum, rich in cytochrome P450 enzymes.

T2 sequence (P08684 whole entry): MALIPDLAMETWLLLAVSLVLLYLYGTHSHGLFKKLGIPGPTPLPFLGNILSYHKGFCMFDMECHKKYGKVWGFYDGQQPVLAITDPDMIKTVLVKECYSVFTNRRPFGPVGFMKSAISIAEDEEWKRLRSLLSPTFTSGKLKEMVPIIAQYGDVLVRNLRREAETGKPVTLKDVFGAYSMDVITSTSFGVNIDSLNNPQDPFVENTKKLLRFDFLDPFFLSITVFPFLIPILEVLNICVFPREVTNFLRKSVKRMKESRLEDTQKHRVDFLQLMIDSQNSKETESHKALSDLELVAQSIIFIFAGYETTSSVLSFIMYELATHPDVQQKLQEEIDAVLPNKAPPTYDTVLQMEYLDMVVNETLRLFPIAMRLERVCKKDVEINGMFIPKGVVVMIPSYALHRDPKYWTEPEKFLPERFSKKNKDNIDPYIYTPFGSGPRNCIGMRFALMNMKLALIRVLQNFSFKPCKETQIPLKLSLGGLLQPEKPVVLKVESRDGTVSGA
Chain of Cytochrome P450 2C9 (P11712 whole entry): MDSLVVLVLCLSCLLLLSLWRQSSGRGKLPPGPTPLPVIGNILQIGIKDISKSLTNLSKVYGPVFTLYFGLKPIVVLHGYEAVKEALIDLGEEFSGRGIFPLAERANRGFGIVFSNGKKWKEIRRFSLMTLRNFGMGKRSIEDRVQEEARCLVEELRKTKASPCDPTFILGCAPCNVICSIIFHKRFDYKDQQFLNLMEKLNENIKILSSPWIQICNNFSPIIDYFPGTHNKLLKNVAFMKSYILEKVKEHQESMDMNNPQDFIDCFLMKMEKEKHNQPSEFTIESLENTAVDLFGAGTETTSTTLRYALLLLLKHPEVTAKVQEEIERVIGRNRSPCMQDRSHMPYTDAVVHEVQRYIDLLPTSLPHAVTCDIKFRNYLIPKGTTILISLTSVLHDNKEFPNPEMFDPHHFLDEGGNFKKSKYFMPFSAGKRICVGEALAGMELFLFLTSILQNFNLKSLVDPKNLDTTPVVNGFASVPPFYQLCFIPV
Chain of Cytochrome P450 2E1 (P05181 whole entry): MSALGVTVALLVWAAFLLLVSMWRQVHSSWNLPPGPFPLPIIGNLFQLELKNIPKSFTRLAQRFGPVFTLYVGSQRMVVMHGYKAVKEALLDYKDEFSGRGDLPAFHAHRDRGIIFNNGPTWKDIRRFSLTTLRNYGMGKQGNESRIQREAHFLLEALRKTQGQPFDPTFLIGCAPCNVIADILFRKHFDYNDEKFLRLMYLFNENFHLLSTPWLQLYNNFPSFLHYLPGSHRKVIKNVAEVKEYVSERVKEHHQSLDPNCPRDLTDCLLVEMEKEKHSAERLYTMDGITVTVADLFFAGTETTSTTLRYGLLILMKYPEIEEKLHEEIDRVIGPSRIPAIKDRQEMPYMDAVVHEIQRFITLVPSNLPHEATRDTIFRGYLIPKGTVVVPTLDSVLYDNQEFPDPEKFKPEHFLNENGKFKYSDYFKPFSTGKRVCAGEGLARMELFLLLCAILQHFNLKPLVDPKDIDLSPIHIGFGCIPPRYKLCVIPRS
Chain of Cytochrome P450 2C19 (P33261 whole entry): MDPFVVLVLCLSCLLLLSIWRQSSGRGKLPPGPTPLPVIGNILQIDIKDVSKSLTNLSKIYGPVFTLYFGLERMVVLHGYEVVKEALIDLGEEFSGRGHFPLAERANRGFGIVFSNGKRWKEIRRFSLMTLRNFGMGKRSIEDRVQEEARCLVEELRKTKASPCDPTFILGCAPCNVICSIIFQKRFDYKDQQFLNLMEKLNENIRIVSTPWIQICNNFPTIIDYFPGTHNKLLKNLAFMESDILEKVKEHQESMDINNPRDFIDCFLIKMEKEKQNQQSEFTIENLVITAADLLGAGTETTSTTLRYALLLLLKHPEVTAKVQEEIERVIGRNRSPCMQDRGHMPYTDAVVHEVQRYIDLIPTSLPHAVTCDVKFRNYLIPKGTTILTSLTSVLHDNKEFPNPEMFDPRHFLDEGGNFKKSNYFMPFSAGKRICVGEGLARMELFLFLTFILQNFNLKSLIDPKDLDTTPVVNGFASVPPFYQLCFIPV
Chain of Cytochrome P450 2D6 (P10635 whole entry): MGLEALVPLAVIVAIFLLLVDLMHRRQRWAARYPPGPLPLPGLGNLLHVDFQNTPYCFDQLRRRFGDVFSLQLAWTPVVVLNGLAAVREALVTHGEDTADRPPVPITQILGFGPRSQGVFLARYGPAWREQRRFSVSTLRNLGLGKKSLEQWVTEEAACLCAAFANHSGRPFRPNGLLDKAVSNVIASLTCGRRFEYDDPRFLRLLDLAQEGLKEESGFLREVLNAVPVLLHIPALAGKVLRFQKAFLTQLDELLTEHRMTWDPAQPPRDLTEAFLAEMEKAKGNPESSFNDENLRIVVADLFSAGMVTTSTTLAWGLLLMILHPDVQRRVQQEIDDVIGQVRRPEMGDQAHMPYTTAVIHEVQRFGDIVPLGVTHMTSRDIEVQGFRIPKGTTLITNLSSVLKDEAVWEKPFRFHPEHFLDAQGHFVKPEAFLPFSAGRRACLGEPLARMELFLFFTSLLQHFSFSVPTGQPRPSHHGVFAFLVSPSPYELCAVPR

The term half-life denotes how long it takes for the measured level to halve. Take `C/C=C(/C(=C1C=CC(=O)C=C1)c1ccc(OCCN(C)C)cc1)c1ccccc1`: the half-life in [1] is 3 h.
In the case of `CC(C)(O)c1ccc(N2CCN(c3nnc(Cc4ccc(F)cc4F)c4ccccc34)CC2)nc1`, the Drug metabolism result on Cytochrome P450 2C9 was “metabolite_not_detected”; at Cytochrome P450 2C19 it was “metabolite_not_detected”; at Cytochrome P450 2D6 it was “metabolite_not_detected”; on Cytochrome P450 1A2, “metabolite_not_detected”; at Cytochrome P450 2E1 it was “metabolite_not_detected”; with Liver microsome [3], “metabolite_detected”. In addition, the Drug metabolism result on Cytochrome P450 3A4 [4] is on record as “metabolite_detected”. In addition, the Retention_time in [2] is 14.8 min.
Take `CC(C)(O)c1ccc(N2CCN(c3nnc(/C=C4\C=CC(=O)C=C4F)c4ccccc34)CC2)nc1`: the Drug metabolism entry at Cytochrome P450 3A4 [5] and in the series on Liver microsome [6] was “metabolite_detected” each time. This compound showed a Retention_time in series [2] of 17.46 min.
Take `CC(C)(O)c1ccc(N2CCN(c3nnc(Cc4cc(SC[C@H](NC(=O)CC[C@H](N)C(=O)O)C(=O)NCC(=O)O)c(O)cc4F)c4ccccc34)CC2)nc1`: the Drug metabolism result on Cytochrome P450 3A4 [5] and in the series with Liver microsome [6] was “metabolite_detected” each time. In addition, the Retention_time in [2] worked out at 9.92 min.
The compound `C/C=C(/C(=C1C=CC(=O)C=C1)c1ccccc1)c1ccccc1` showed a half-life in series [1] of 4 h.
